Results taken from ChEMBL document CHEMBL1157643, “SAR and molecular mechanism study of novel acylhydrazone compounds targeting HIV-1 CA” (Bioorg Med Chem, 2010).
Active and inactive are the calls of the source. No cut-off for these calls is given here.

Columns and labels:
[1] = tested on: Simian immunodeficiency virus; assay: Antiviral activity against SIV-induced syncytium in human CEM174 cells assessed as inhibition of virus-induced cytopathogenicity after 5 days; assay type: functional, organism-based; conditions: CEM174, 120 h
Method in brief: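 CEM174 cells at 1 × 10⁵ cells/mL in 96-well format, infected with 100 TCID₅₀ SIV per well alongside serial dilutions of compound. Incubated 5 days at 37 °C, 5% CO₂, humidified. Syncytium (giant cell) formation scored microscopically. EC₅₀ = concentration protecting cells 50% against SIV cytopathogenicity.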

[2] = Cytotoxicity against mock-infected human CEM174 cells after 5 days by MTT assay; assay type: cell-based; conditions: read-out: TC50
Method in brief: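 Uninfected CEM174 cells handled as in the antiviral assay (1 × 10⁵ cells/mL, compound dilutions, 5 days, 37 °C, 5% CO₂). Proliferation read by MTT reduction. TC₅₀ = concentration inhibiting cell proliferation by 50%.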

[3] = Therapeutic index, TC50 for human CEM174 cells to EC50 for SIV-induced syncytium in human CEM174 cells; assay type: cell-based; conditions: read-out: TI
Method in brief: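 Ratio TC₅₀/EC₅₀. TC₅₀ comes from the MTT proliferation assay in uninfected CEM174 cells. EC₅₀ comes from microscopic scoring of syncytia in CEM174 cells infected with 100 TCID₅₀ SIV per well. Both were run over 5 days at 37 °C, 5% CO₂.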

[4] = biological target: Structural capsid protein (Human immunodeficiency virus 1) (UniProt Q76129); assay: Binding affinity to HIV1 capsid protein assessed as viral capsid assembly rate at 1 mM by ultraviolet spectrophotometry (RVb= 60.56 +/- 3.77 milliOD/min)
[5] = biological target: Structural capsid protein (Human immunodeficiency virus 1) (UniProt Q76129); assay: Binding affinity to HIV1 capsid protein assessed as inhibition of viral capsid assembly at 1 mM after 600 mins by turbidity-based ultraviolet spectrophotometry

Structural capsid protein (Human immunodeficiency virus 1), sequence (Q76129 as listed by the source): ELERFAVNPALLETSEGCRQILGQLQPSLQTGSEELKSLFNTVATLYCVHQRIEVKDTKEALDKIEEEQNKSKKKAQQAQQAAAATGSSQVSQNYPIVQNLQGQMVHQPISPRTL

| Compound | EC50 [1] | CC50 at 120 h [2] | selectivity ratio [3] | Activity (milli optical density/minute) [4] | inhibition [5] |
| --- | --- | --- | --- | --- | --- |
| CCC(C)[C@H](NC(=O)c1ccc(OC)cc1)C(=O)N/N=C/c1ccc(Cl)cc1 (mixture of isomers) | 8.1 µM | > 100 µM | > 12.3 | 10.2 | – |
| COc1ccc(C(=O)N[C@@H](Cc2c[nH]cn2)C(=O)N/N=C/c2ccc(Cl)cc2)cc1 | 3.27 µM | > 100 µM | > 30.6 | 8.89 | – |
| CC[C@@H](C)[C@H](NC(=O)c1ccc(OC)cc1)C(=O)N/N=C/c1ccc(C)cc1 | 13.9 µM | > 100 µM | > 7.2 | 33.4 | inactive |
| CC[C@@H](C)[C@H](NC(=O)c1ccc(OC)cc1)C(=O)N/N=C/c1ccco1 | 1.7 µM | > 100 µM | > 58.8 | 5.82 | – |
| CC[C@@H](C)[C@H](NC(=O)c1ccc(OC)cc1)C(=O)N/N=C/c1ccc(O)cc1 | 4.15 µM | > 100 µM | > 24.1 | 30.1 | – |
| COc1ccc(C(=O)N[C@@H](Cc2ccc(O)cc2)C(=O)N/N=C/c2ccc(C)cc2)cc1 | 5.21 µM | 41.1 µM | 7.9 | 20.4 | – |
| COc1ccc(C(=O)N[C@@H](Cc2ccc(O)cc2)C(=O)N/N=C/c2ccco2)cc1 | 9.03 µM | 30.6 µM | 3.38 | 19.1 | – |
| COc1ccc(C(=O)N[C@@H](Cc2ccc(O)cc2)C(=O)N/N=C/c2ccc(Cl)cc2)cc1 | 14.9 µM | 40 µM | 2.69 | 24.3 | inactive |
| Cc1ccc(S(=O)(=O)C[C@@H](Cc2ccccc2)C(=O)N/N=C/c2ccc3c(c2)OCO3)cc1 | 0.17 µM | – | – | – | – |
| COc1ccc(C(=O)N[C@@H](Cc2ccc(O)cc2)C(=O)N/N=C/c2ccccc2)cc1 | 4.61 µM | > 100 µM | > 21.7 | 32.5 | – |
| COc1ccc(C(=O)N[C@H](C(=O)N/N=C/c2ccc(Cl)cc2)[C@@H](C)O)cc1 | 4.98 µM | > 100 µM | > 20.1 | 49.5 | – |
| CC[C@@H](C)[C@H](NC(=O)c1ccc(OC)cc1)C(=O)N/N=C/c1ccccc1 | 7.65 µM | 77.9 µM | 10.2 | 25.4 | – |
| COc1ccc(C(=O)N[C@H](C(=O)N/N=C/c2ccc(O)cc2)[C@@H](C)O)cc1 | 8.13 µM | > 100 µM | > 12.3 | 24.9 | – |
| COc1ccc(C(=O)N[C@H](C(=O)N/N=C/c2ccccc2)C(C)C)cc1 | 4.08 µM | > 100 µM | > 24.5 | – | – |
| COc1ccc(C(=O)N[C@@H](C)C(=O)N/N=C/c2ccccc2)cc1 | 6.41 µM | > 100 µM | > 15.6 | – | – |
| COc1ccc(/C=N/NC(=O)[C@H](Cc2c[nH]cn2)NC(=O)c2ccc(OC)cc2)cc1 | 0.41 µM | > 100 µM | > 244 | 3.58 | Active |
| COc1ccc(C(=O)N[C@@H](Cc2c[nH]cn2)C(=O)N/N=C/c2ccc(O)cc2)cc1 | 3.18 µM | > 100 µM | > 31.4 | 24.7 | – |
| COc1ccc(C(=O)N[C@H](C(=O)N/N=C/c2ccc(C)cc2)[C@H](C)O)cc1 | 8.17 µM | > 100 µM | > 12.2 | 11.9 | – |
| COc1ccc(C(=O)N[C@H](C(=O)N/N=C/c2ccccc2)[C@H](C)O)cc1 | 0.77 µM | > 100 µM | > 130 | 21.4 | – |
| COc1ccc(C(=O)N[C@@H](Cc2c[nH]cn2)C(=O)N/N=C/c2ccc(C)cc2)cc1 | 1.55 µM | > 100 µM | > 64.5 | 6.05 | – |
| COc1ccc(C(=O)N[C@@H](Cc2c[nH]cn2)C(=O)N/N=C/c2ccco2)cc1 | 8.44 µM | > 100 µM | > 11.8 | 29.3 | – |
| COc1ccc(C(=O)N[C@@H](Cc2c[nH]cn2)C(=O)N/N=C/c2ccccc2)cc1 | 0.56 µM | > 100 µM | > 179 | 3.26 | Active |
| COc1ccc(C(=O)N[C@@H](Cc2ccc(O)cc2)C(=O)N/N=C/c2ccc(O)cc2)cc1 | 7.81 µM | > 100 µM | > 12.8 | 8.77 | – |
| COc1ccc(C(=O)N[C@@H](Cc2c[nH]cn2)C(=O)N/N=C/c2ccc([N+](=O)[O-])cc2)cc1 | 4.4 µM | > 100 µM | > 22.7 | 12.6 | – |
